Measured values reported in ChEMBL document CHEMBL5674876, “Epigenetic Activation of Pro-angiogenic Signaling Pathways in Human Endothelial Progenitors Increases Vasculogenesis” (Stem Cell Reports, 2017).
The source made the active and inactive calls.

Assays:
HUVEC [1] = assay: Effect on pro-angiogenic property in human umbilical cord derived endothelial colony forming cells assessed as cell migration treated for 10 hrs measured by crystal violet staining analysis based gap closure assay; assay type: functional; conditions: dose 2.5-20 nM
HUVEC [2] = assay: Effect on pro-angiogenic property in human umbilical cord derived endothelial colony forming cells assessed as formation of capillary network on matrigel at 2.5 to 500 nM; assay type: functional, cell-based; conditions: dose 2.5-500 nM
Procedure, shortened: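 Drug- or vehicle-pretreated ECFCs seeded at 5,000 cells/well on phenol-red-free growth-factor-reduced Matrigel in duplicate; after 24 hr stained with 5 μg/mL calcein 5 min at 37°C, imaged at 2.5×. Total tube length expressed as percentage of vehicle control ±SEM, three independent experiments.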

HUVEC [3] = assay: Effect on pro-angiogenic property in human umbilical cord derived endothelial colony forming cells assessed as increase in DLL1 level by qRT-PCR analysis; assay type: functional, cell-based
HUVEC [4] = assay: Effect on pro-angiogenic property in human umbilical cord derived endothelial colony forming cells assessed as increase in SHH level by qRT-PCR analysis; assay type: functional, cell-based

Measured: Activity

Cc1[nH]c2ccccc2c1CCNCc1ccc(/C=C/C(=O)NO)cc1
active: HUVEC [1] Dose-Dependent Effect | HUVEC [2] Dose-Dependent Effect | HUVEC [3] | HUVEC [4]
